In the library only some 3.6% were active in any assay of this set; here they are far more common.
RAM inhibit: inhibitors of the yeast RAM network, primary screen, dse1pr::URA3 reporter, 5-FOA selection; inhibition, % at 50 µM; S. cerevisiae dse1pr::URA3 reporter, 5-FOA growth OD615, 2 d; analog-sensitive cbk1-as2 kinase mutant strain; 1.8% of 190,000 active;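 active = inhibition above a set limit, 3 SD over mean compound inhibition, cut at about 8.4% in these data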;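 note: 0% = DMSO-only wells with no growth and 100% = 10 µM 1-NA-PP1 full growth; inhibition rescues growth on 5-FOA so higher OD means more RAM inhibition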
Phagocytosis inh: inhibitors of macrophage phagocytosis, primary screen, imaging, J774A.1 cells, IgG beads; J774A.1 macrophage IgG-bead phagocytosis; inhibition, % at 5 µM; 0.07% of 110,000 active;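 active = inhibition above the mean of the plate negative controls plus 5 SD, cut at about 13% in these data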;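 note: phagocytic index as fraction of beads internalized from green versus red external bead signal; plate controls were DMSO negative control for no effect and cytochalasin-D positive control for full effect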
Yeast life ext: compounds extending yeast replicative lifespan, primary screen, S. cerevisiae, OD615. inhibition of the nicotinamide effect, % at 10 µM. AID 775, 2007. 0.68% of 130,000 active. S. cerevisiae growth with nicotinamide; deaD strain in restrictive glucose medium;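 active = inhibition above a set limit, placed 3 SD over the median of all compounds, cut at about 26% in these data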;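 note: 0% = nicotinamide-treated wells and 100% = cells grown without nicotinamide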
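Assay system: engineered S. cerevisiae DeaD replicative-lifespan strain, galactose-grown log-phase cells; medium: restrictive CSMM-D dextrose medium; also added: nicotinamide, 1.5 mM, co-present with compound; schedule: 48 h compound exposure at 30 °C, humidified; detection: absorbance at 615 nm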
Measles CPE: compounds protecting cells from measles virus cytopathic effect, primary screen, measles RdRp inhibitor project, single point, MLSMR library, absorbance. Measles virus-infected cells, CPE protection. protection (pct of control), % at 4 µM. 1.5% of 140,000 active. AID 841, 2007; in the data active = protection mostly above about 24%, no sharp cut-off; inactive = mostly below about 26%
Yeast growth inh: growth inhibitors of yeast BB579 in restrictive medium, primary screen, yeast lifespan-shortening project, S. cerevisiae. OD615, 48 h. inhibition, % at 10 µM. 0.51% of 140,000 active. AID 804, 2007;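 active = inhibition above a set limit, 3 SD over the mean compound inhibition, cut at about 44% in these data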
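Test system: S. cerevisiae DeaD strain BB579 yeast; Medium: restrictive CSMM-D medium; Compound: one dose, 10 µM compound with 0.25% DMSO; Incubation: 4 h cell preincubation, 48 h compound exposure, 30 °C humidified; Signal: OD at 615 nm; Benchmarks: amphotericin B at 10 µg/mL as positive control.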
RAM efflux-def: 5-FOA growth of efflux-deficient control yeast, dose response, counter-screen for RAM network inhibitor project, S. cerevisiae, OD615; S. cerevisiae efflux-deficient reporter strain, 5-FOA growth OD615, 2 days; 1,200 tested, under 10 active; max inhibition, %; shares compounds with RAM inhibit; AID 1305, 2008; call rule not given here;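 note: plate controls were vehicle for no effect and reference inhibitor for full effect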
The depositor's hits bear a star; nt = no result shown.

SMILES	RAM inhibit	Phagocytosis inh	Yeast life ext	Measles CPE	Yeast growth inh	RAM efflux-def
CCC(C)NC(=O)Cn1cc(S(=O)(=O)N2CCN(c3ccccc3F)CC2)c2ccccc2c1=O (stereo not given)	0.0	nt	nt	nt	nt	nt
COc1ccc(-c2c(C)n([O-])c(C)c(C)[n+]2=O)cc1OC	1.6	-0.4	-12.3	13.5	-5.0	nt
O=C(CCN1c2ccccc2Sc2ccccc21)Oc1ccccc1	7.7	nt	0.5	7.3	-31.5	nt
Cc1ccc(-n2c(O)c(/C=N/c3ncn[nH]3)c3ccccc3c2=O)cc1	11.8*	nt	nt	nt	nt	2.3
CCOC(=O)c1c(-c2ccco2)csc1N	2.3	1.0	-10.3	25.4	-41.8	nt
COc1ccc(C2=NO[C@@H]3C(=O)N(C4CCCCC4)C(=O)[C@H]23)cc1OC	4.6	1.1	3.2	19.4	-55.5	nt
CCN(CC)S(=O)(=O)c1cccc(-c2nnc(SCCCC(=O)c3ccccc3)o2)c1	11.8*	0.5	2.7	22.5	-30.5	2.8
Cc1oc(-c2ccccc2Cl)nc1CSc1nc2c(c(=O)[nH]1)CCC2	4.0	nt	-3.1	6.8	-15.6	nt
COc1ccc(C(C(=O)OC(C)CN(C)C)c2ccccc2)cc1 (stereo not given)	0.9	-0.5	-2.8	24.7	-21.0	nt
COc1cccc(/C(C)=N/NC(=O)Cc2c(C)[nH][nH]c2=O)c1	3.1	nt	nt	nt	nt	nt
CCCCC(=O)O[C@H]1CC[C@H]2[C@@H]3CCc4cc(O)ccc4[C@H]3CC[C@]12C	14.5*	nt	9.6	3.3	-42.9	7.4
Cc1ccc2c(c1)C(c1ccncc1)=NNC(c1ccc(C(C)C)cc1)=N2	1.6	1.0	-1.6	5.8	19.2	nt
S=C(c1ccc(-c2ccccc2Cl)o1)N1CCOCC1	12.4*	-0.5	-7.4	8.8	-7.6	1.7
CCOC(=O)c1c(NC(=O)CSc2nnc(Cc3ccccc3)o2)sc(C)c1C	14.2*	nt	nt	34.3	-35.1	3.9
CCOc1ccc2nc(NCCCNS(=O)(=O)c3ccc(F)cc3)c(C#N)cc2c1	4.7	nt	nt	2.2	-39.9	nt
C=CCN(c1ccccc1Cl)S(=O)(=O)c1cccc(C(=O)NCCc2ccc(OC)cc2)c1	14.4*	-7.7	7.8	13.5	-50.2	3.5
CCN(Cc1ccccc1)c1ccc(/C=C(\C#N)c2ccccn2)cc1	17.0*	-6.2	4.6	16.5	-47.2	10.0
Cc1ccccc1N1C(=O)CC1(C#N)c1ccc(OCc2ccccc2)cc1 (stereo not given)	11.5*	-2.6	3.7	20.1	-24.9	3.7
O=c1c2c(-c3ccccc3)csc2nc2n1CCC2	4.9	nt	-16.5	2.9	-14.7	nt
CC(C)=NOc1nc(N(C)C)nc(N(C)C)n1	1.6	0.3	-7.6	4.5	-39.7	nt
C=CCn1c(SCc2csc(C)n2)nc2sc3c(c2c1=O)CCCCC3	16.6*	0.8	-12.8	13.6	-38.9	3.0
CCCCc1ccc(NC(=S)N2CCCC(C)C2)cc1 (stereo not given)	0.9	nt	nt	nt	nt	nt
O=C(NCCC1=CCCCC1)C1CCN(C(=O)Cc2ccccc2)CC1	0.4	nt	nt	nt	nt	nt
Cc1ccc(OCC(O)Cn2c3ccccc3c3ccccc32)cc1 (stereo not given)	12.0*	0.4	-16.9	7.5	-60.2	2.5
CCCc1nn(C)c(C(=O)Nc2ccc(C(C)(C)C)cc2)c1Cl	13.0*	-1.9	11.6	2.2	-30.9	3.9
SMILES	RAM inhibit	Phagocytosis inh	Yeast life ext	Measles CPE	Yeast growth inh	RAM efflux-def
CCOC(=O)c1cccc(NC(=O)CSc2nnc(COc3ccccc3)n2CC)c1	13.7*	1.2	-5.9	3.5	-33.1	2.8
CS(=O)(=O)N(CC(O)CON=C1c2ccccc2-c2ccccc21)c1ccc(F)cc1 (stereo not given)	2.8	-1.8	-11.2	16.0	-74.5	nt
NS(=O)(=O)c1ccc(CCNC(=O)CN2CCCCCC2)cc1	1.1	nt	nt	nt	nt	nt
CCOc1nc(S(=O)(=O)c2ccc(C)cc2)c(Cl)s1	1.1	-0.8	-23.1	4.0	-8.4	nt
COc1ccc(CCNC(=O)C2CCN(Cc3nc(-c4ccccc4F)oc3C)CC2)cc1OC	0.8	0.9	-2.9	5.3	-32.2	nt
Cc1cc(Br)ccc1SCC(=O)OCC(=O)NC1CCCC1	17.1*	nt	nt	nt	nt	2.5
Cc1nn(-c2ccccc2)c2c1C(c1ccc(O)c(O)c1)N1C(=N2)C(Nc2ccccc2)=Nc2ccccc21 (stereo not given)	0.0	nt	-5.8	4.5	-38.9	nt

Screening data from PubChem BioAssay.
